Measurements as given in the RNAGym collection of RNA variant scans (doi:10.1126/science.aae0568).
Fewer inactive variants are shown than the library holds.

B1: tRNA (parent)
chain: GUUCCGUUGGCGUAAUGGUAACGCGUCUCCCUCCUAAGGAGAAGACUGCGGGUUCGAGUCCCGUACGGAACG

Variants of: B1
Assay: yeast fitness relative to wild type (ratio to wild type); higher = fitter; tRNA-Arg(CCU), competitive growth, 37 C, YPD
How it was run: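 For this measurement, the tRNA-Arg(CCU) gene was varied by chemical synthesis at a 3% per-site mutation rate across 69 sites, and each variant was placed at the native genomic locus in Saccharomyces cerevisiae. The pooled strains went through a 24-hour competition in YPD at 37°C in six parallel replicates, with amplicons from start and end populations read by 100-nucleotide paired-end sequencing. Darwinian fitness relative to wild type followed from the change in each genotype's frequency. Genotypes needed ≥ 100 starting reads, and estimates < 0.5 were set to 0.5.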

Variant | yeast fitness
C33A A40U | 0.741
C31U G41U G56A | 0.686
C33G A57G C61G A65G C66U | ≤ 0.5
U32A C33G C60A | ≤ 0.5
U32A U54C | 0.629
C31U G41U | 1.03
U32A G63A | 0.748
U32A G63C | 0.626
U32C A40U C55G A70C | ≤ 0.5
U32G C33G A70U | 0.543
C33A A36U | 0.615
C31U G44A | 1.02
U32A C33U | 0.597
C31U U32C U54G C55U C61U | ≤ 0.5
C33A G39C G41C G44C | 0.549
C31U G44C U64C | 0.559
U32C C34U U53A G68C | 0.537
C31U G68A A69G | 0.702
C33G A57U A70U | ≤ 0.5
U32C C33A G51C G68A | ≤ 0.5
U32C U35C C49U | 0.659
U32C G38A | 0.962
U32G G48C G58C | ≤ 0.5
U32C C33G G67C | ≤ 0.5

Variant | yeast fitness
C33G A43C G68A | ≤ 0.5
U32C G58C | 0.884
U32G C34A G38A A70G | ≤ 0.5
U32G C49U G56A | 0.744
C33G A42G G52A | ≤ 0.5
U32A A65C | 0.887
U32C A42U G48C | 0.567
C33G A36C C49A C60G A70U | ≤ 0.5
U32C G51A | 0.851
C31U G48C U59A G67C A69C | ≤ 0.5
U32A G39A U54A | ≤ 0.5
C31U G48A C55U G63C | 0.595
C33G G41A A42G C46G | ≤ 0.5
C31U C62U G63A | 0.617
U32G G58A | 0.609
C33G A45C U54C | ≤ 0.5
C33G C49G C55U | ≤ 0.5
C31U U53C C62U | ≤ 0.5
C33G A45C C61G | 0.567
U32A A36U G44C A45G | 0.516
U32C C46U G50A G56C C62A C66U | ≤ 0.5
C33G C34U U53C | 0.577
U32A C61G C66G | 0.576
U32A G68C | 0.721

Variant | yeast fitness
C33A U54A | ≤ 0.5
C33A A37U C62A | 0.503
C33G C34G C46U | 0.547
C33A U35C C46U C49U G52C C61U C66U | ≤ 0.5
U32A A37G G48A U59C | 0.541
C33G U54C C62A G68C | ≤ 0.5
C33G C61U | 0.711
C33G C61A | 0.607
C31U G48A A69C | 0.772
U32C C61G A69C | ≤ 0.5
C33G G44A G56A | ≤ 0.5
U32G A37U U64C | ≤ 0.5
C33G C34G C62U | ≤ 0.5
U32A A36U A70G | ≤ 0.5
C31U U35C A40G A65U | ≤ 0.5
U32C A43G C66U | 0.758
U32C A45U C66A | ≤ 0.5
C33G U53C | ≤ 0.5
C33A G38C A43G | ≤ 0.5
U32C G38C A69U | 0.531
U32G G38A C61G A70G | ≤ 0.5
C33A G39A A40U C55U C62U | ≤ 0.5
U32G C46G | 0.757
C31U U54A C62G G68C | ≤ 0.5

Variant | yeast fitness
C33A G68C | 0.744
C33A C34A G56A | ≤ 0.5
C31U G51A | 0.892
U32G A36U U59C | ≤ 0.5
U32C G56A | 1.07
C31U G41U G63A | 0.721
C33G C66G A70G | 0.54
C31U U47A | 0.817
U32C A69C | 0.943
U32A A36U C62U | ≤ 0.5
C31U U32G C33G G58C | ≤ 0.5
U32G G39C A57U U59A A69C | ≤ 0.5
C33A A36C G51A | 0.721
C31U G51A G56C G67C | 0.526
U32C G38C G68C A69C | 0.589
C33A A37C C61U C62A | 0.635
U32A C66A | 0.614
U32C A37C G38A G63A | 0.533
C33G A45C G50C | ≤ 0.5
C33G G63A | 0.6
U32C G68U | 0.877
U32C G68A | 0.921
U32G A36U | 0.697
U32G C33A U47A | ≤ 0.5

Variant | yeast fitness
C33G A65U | 0.728
C33G G51A C55A C66U | 0.56
C33G A40G A42C C66U | ≤ 0.5
C33G C55G G67A | ≤ 0.5
C31U U53A G68A | 0.515
C33G A45U C55U | ≤ 0.5
C31U G63C G67C A69U | 0.511
C33A U47A | 0.777
U32A A70C | 0.741
U32C G52A | 0.76
C33G A70U | 0.714
C33A C62U G67A | ≤ 0.5
U32G G41C C46U | 0.647
U32C C33U | 0.659
U32C G48A U53G | ≤ 0.5
U32C A36C | 0.756
U32A C55A C61U | 0.536
U32C G48C G56A | ≤ 0.5
U32A A42C | 0.817
C33A A57U C66U A69U | ≤ 0.5
U32G U35A A36G C66U | ≤ 0.5
U32C A65U G67A | 0.646
C33G A37G C49U C60U | 0.551
U32C C46U | 0.862

Variant | yeast fitness
U32A G58C C66A | ≤ 0.5
U32C C60G A65C | 0.501
U32A A42C C61G C66G | 0.554
U32A U64A G67A | ≤ 0.5
U32C C46G C62U | 0.733
C31U G52A | 0.871
U32G U54A G67C | ≤ 0.5
U32A C49U G68A | ≤ 0.5
C31U G41C A43C C60G | ≤ 0.5
C31U G39C | 0.901
U32A C61A A65U | ≤ 0.5
U32G G48A A70U | 0.553
U32A G58C A69U | 0.56
C33A A37U C55U A57C G58C | ≤ 0.5
C33A C60G | 0.613
C31U U32C | 0.812
U32A U64G | 0.751
C31U C61U A70U | 0.696
C33G G56C G67C | ≤ 0.5
U32C A40G G41A | ≤ 0.5
U32C C34G A65U A70G | ≤ 0.5
C33A A43U C49A | 0.591
U32C G48A A57C | ≤ 0.5
C33A A65G A69C | ≤ 0.5

Variant | yeast fitness
U32A G67A | 0.766
C33G A40G G51C C61U | ≤ 0.5
U32C G39C | 0.765
U32A A57U | 0.558
C33G U47A G67C A69U | ≤ 0.5
C33G | 0.743
C33U | 0.694
C33A | 0.795
C31U U53G | 0.644
C33G U35G A37C A43C G44A U64C | ≤ 0.5
U32C A42C C46U | 0.63
C31U G52A G68C | ≤ 0.5
U32C A37C G39C | ≤ 0.5
U32C A37U C49G A70U | 0.664
C33A G38C G50A U64C | ≤ 0.5
U32G A57C C62G C66G | 0.567
C31U U47G A65U | ≤ 0.5
U32G U35A A36G A57U | ≤ 0.5
U32G U47A U64A A65C G67A | 0.6
U32A C49G C55U A69C | 0.546
U32G G63C | 0.571
U32C U35C A37U G52A C66A | 0.719
C31U U59A | 0.771
